Measurements as given in article PMC2175347 (Nucleic Acids Research, 2007).
Positions count from the first letter of the chain named. Names and notes keep the numbering of the source. Values joined by “and” are separate entries in the source; they are usually repeats but may differ in a detail not shown here. Equal values may be shown once. No end group written: not given here.

Columns and labels:
G9a [1] = assay: Methyltransferase assay with peptide spanning amino acids 160–175 of G9a; format: biochemical, murine; details: even after 1 h of incubation; Supplementary Figure 1
G9afl [2] = molecular target: T1, G9afl (Mus musculus, UniProt Q9Z148); assay: Steady-state kinetics of G9afl on peptides representing ARKT/S motifs; format: biochemical, murine; details: peptide substrate, enzyme G9afl; for Km / kcat (turnover number): 25°C, pH 9.0, duplicate
T1 sequence (Q9Z148 1-1263): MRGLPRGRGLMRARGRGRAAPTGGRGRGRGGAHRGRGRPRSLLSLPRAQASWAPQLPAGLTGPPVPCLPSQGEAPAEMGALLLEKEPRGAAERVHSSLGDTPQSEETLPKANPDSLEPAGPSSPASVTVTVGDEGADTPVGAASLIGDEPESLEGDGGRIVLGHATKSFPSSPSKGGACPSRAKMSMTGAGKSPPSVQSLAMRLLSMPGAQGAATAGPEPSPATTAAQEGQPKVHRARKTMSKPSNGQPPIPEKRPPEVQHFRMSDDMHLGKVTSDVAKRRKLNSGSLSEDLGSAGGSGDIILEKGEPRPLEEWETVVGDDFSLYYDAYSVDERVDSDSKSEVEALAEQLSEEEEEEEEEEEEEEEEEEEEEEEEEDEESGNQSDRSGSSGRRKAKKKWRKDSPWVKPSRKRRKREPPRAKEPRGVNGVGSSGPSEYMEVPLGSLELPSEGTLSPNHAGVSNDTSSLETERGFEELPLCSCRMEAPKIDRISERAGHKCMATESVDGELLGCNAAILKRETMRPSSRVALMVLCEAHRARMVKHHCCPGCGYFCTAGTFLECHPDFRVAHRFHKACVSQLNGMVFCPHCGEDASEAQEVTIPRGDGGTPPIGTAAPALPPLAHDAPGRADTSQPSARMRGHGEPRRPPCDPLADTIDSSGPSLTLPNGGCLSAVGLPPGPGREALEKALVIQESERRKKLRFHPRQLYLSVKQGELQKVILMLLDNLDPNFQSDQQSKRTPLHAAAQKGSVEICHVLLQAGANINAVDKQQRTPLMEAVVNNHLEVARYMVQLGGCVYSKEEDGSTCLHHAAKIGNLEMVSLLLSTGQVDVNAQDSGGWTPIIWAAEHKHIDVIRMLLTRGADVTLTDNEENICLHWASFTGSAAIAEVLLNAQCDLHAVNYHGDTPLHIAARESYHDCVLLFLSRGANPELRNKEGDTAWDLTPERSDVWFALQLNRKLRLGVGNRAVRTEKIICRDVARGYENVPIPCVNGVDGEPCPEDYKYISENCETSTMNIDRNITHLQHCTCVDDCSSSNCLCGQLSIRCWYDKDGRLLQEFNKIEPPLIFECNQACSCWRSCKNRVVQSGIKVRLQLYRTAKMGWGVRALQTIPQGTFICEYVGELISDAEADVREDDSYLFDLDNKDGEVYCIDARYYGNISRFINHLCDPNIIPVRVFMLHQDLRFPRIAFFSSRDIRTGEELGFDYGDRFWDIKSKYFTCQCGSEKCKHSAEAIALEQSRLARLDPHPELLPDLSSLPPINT

G9a [3] = assay: In vitro automethylation assay of G9a; format: biochemical, murine; details: 100 fold excess cold AdoMet with tritiated AdoMet; Figure 2B lanes 2 versus 3
Outline: (§1)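 Automethylation: recombinant murine G9a (full-length or MBP-fused construct lacking the N-terminal 633 aa) incubated with S-adenosyl-L-[methyl-³H]methionine, either alone or, for H3 signal, with recombinant histone H3. Parallel reactions contained excess unlabelled AdoMet as competitor. Reactions run at 25°C for 1 h with 7 µM tritiated AdoMet, resolved on 4–20% SDS-PAGE, Coomassie-stained and fluorographed on film.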

H3 = assay: In vitro methylation of histone H3; format: biochemical; details: 100 fold excess cold AdoMet with tritiated AdoMet; Figure 2B lanes 4 versus 5
Outline: as §1

full-length G9a = assay: In vitro methylation of GST-G9a fusion fragments by G9afl; format: biochemical, murine; details: for methylation / radioactive incorporation of GST fusion fragment: fluorography and radioactive incorporation of each band, Figure 2D; for methylation of GST fusion by G9afl: tritiated AdoMet, fluorography, Figure 2C
G9amut = assay: Methylation of modified H3 peptide substrates by G9amut; format: biochemical, murine; details: 25 nM G9amut; Figure 4B
G9afl [4] = molecular target: T1, G9afl; assay: Methylation of modified H3 peptide substrates by wild-type G9a; format: biochemical, murine; details: 25 nM G9afl; Figure 4B
Wt-H3 = assay: Steady-state kinetics of G9a enzymes with Wt-H3 peptide; format: biochemical; details: GST fusion enzymes with Wt-H3, steady-state conditions; Supplementary Figure 2
HP1α = assay: Immunofluorescence co-localization with HP1α in COS-7 cells; format: cell-based; details: 48 h after transfection, Figure 6

## IVLGHATKSFPSSPSK [G9aK167]
G9a [1]
  methyl group incorporation to the peptide: did not observe methyl group incorporation to the peptide

## CADVKVHRARKTMPKSV [EuHMT]
G9afl [2]
  kcat/Km: 172 10^6 × M^−1 h^−1
  Km: 0.5 ± 0.05 µM
  kcat (turnover number): 0.0239 s⁻¹ and 0.0239 ± 0.00056 s⁻¹

## C[S+](CC[C@H](N)C(=O)[O-])C[C@H]1O[C@@H](n2cnc3c(N)ncnc32)[C@H](O)[C@@H]1O (stereo partly drawn) [cold AdoMet, S-adenosyl-L-methionine]
G9a [3]
  autoradiography signal for G9a: not apparent
H3
  autoradiography signal for H3: not apparent

## GST-G9a (210–246/K243A) (AQGAATAGPEPSPATTAAQEGQPKVHRARKTMSAPSN; also: GST fusion; UniProt Q9Z148 210-246, looked up, variant K243A)
full-length G9a
  methylation / radioactive incorporation of GST fusion fragment: decrease in K239 methylation

## GST-G9a (210–264/K239A) (AQGAATAGPEPSPATTAAQEGQPKVHRARATMSKPSNGQPPIPEKRPPEVQHFRM; also: GST fusion; UniProt Q9Z148 210-264, looked up, variant K239A)
full-length G9a
  methylation / radioactive incorporation of GST fusion fragment: impaired

## CARTKQTARKST(p)GG [H3T11p]
G9amut
  effect of phosphorylated peptide on enzyme: inhibited both enzymes
G9afl [4]
  effect of phosphorylated peptide on enzyme: inhibited both enzymes

## CPQKKVFKARKTMRVSD [mAM]
G9afl [2]
  kcat/Km: 140 10^6 × M^−1 h^−1
  Km: 0.7 ± 0.05 µM
  kcat (turnover number): 0.0272 s⁻¹ and 0.0272 ± 0.0011 s⁻¹

## CARTKQTARKS(p)TGG [H3S10p]
G9amut
  effect of phosphorylated peptide on enzyme: inhibited both enzymes
G9afl [4]
  effect of phosphorylated peptide on enzyme: inhibited both enzymes

## CGQPKVHRARKTMPKSV [G9a]
G9afl [2]
  kcat (turnover number): 0.0183 s⁻¹

B1: 264–633: GST fusion containing 264–633 amino acids of G9a (protein, UniProt Q9Z148 264-633, looked up, fragment)
chain: MSDDMHLGKVTSDVAKRRKLNSGSLSEDLGSAGGSGDIILEKGEPRPLEEWETVVGDDFSLYYDAYSVDERVDSDSKSEVEALAEQLSEEEEEEEEEEEEEEEEEEEEEEEEEDEESGNQSDRSGSSGRRKAKKKWRKDSPWVKPSRKRRKREPPRAKEPRGVNGVGSSGPSEYMEVPLGSLELPSEGTLSPNHAGVSNDTSSLETERGFEELPLCSCRMEAPKIDRISERAGHKCMATESVDGELLGCNAAILKRETMRPSSRVALMVLCEAHRARMVKHHCCPGCGYFCTAGTFLECHPDFRVAHRFHKACVSQLNGMVFCPHCGEDASEAQEVTIPRGDGGTPPIGTAAPALPPLAHDAPGRADTSQ
modifications: GST fusion
full-length G9a
  methylation of GST fusion by G9afl: did not methylate

B2: GST-G9afl (K167A) (protein, UniProt Q9Z148 1-1263, looked up, variant K167A)
chain: T1 sequence (Q9Z148 1-1263) with K167A
modifications: full-length GST fusion
Wt-H3
  kcat: 0.0183 s⁻¹

B3: GFP-G9amut (protein, UniProt Q9Z148 1-1263, looked up, variant K233A K239A K243A)
chain: T1 sequence (Q9Z148 1-1263) with K233A, K239A, K243A
modifications: full-length GFP fusion
HP1α
  co-localization with HP1α: did not co-localize with HP1α

B4: 1–117: GST fusion containing 1–117 amino acids of G9a (protein, UniProt Q9Z148 1-117, looked up, fragment)
chain: MRGLPRGRGLMRARGRGRAAPTGGRGRGRGGAHRGRGRPRSLLSLPRAQASWAPQLPAGLTGPPVPCLPSQGEAPAEMGALLLEKEPRGAAERVHSSLGDTPQSEETLPKANPDSLE
modifications: GST fusion
full-length G9a
  methylation of GST fusion by G9afl: did not methylate
